Measured values collected from several papers.
Lines come from different studies, so protocols differ.
Target: Inhibitor of nuclear factor kappa-B kinase subunit alpha (CHUK, Homo sapiens, UniProt O15111)
Sequence (O15111 1-745, as in one of the studies): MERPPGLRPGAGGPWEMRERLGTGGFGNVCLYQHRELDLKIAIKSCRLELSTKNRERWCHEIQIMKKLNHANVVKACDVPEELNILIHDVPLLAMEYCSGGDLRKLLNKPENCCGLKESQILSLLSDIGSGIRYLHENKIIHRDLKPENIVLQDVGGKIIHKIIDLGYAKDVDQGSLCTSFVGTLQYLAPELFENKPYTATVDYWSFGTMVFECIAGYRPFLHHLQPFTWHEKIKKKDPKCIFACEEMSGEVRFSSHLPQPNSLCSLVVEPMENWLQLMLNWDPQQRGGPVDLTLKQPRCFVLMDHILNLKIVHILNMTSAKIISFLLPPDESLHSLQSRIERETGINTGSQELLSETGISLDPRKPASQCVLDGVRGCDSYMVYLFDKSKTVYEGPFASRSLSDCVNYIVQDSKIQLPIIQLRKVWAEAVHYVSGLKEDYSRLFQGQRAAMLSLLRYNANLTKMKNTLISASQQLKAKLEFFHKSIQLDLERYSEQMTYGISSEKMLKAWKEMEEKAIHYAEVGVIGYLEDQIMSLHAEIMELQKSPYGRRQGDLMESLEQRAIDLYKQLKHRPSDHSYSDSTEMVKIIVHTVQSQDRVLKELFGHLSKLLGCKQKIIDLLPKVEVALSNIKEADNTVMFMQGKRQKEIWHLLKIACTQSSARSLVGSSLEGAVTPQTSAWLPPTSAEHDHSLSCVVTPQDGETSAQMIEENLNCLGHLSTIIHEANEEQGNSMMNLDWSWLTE

| Compound | assay | conditions | endpoint | result |
| --- | --- | --- | --- | --- |
| COc1cc(Cl)c(C(=O)N[C@@H](CN[C@H]2CC[C@@H](N)CC2)Cc2ccc(C#N)cc2)cc1-c1ccc(CN[C@H](C)c2ccc(C)cc2)o1 | enzyme activity, inhibitor | 1 µM | remaining activity | 95% |
| Nc1ncnc2occ(-c3ccc(NC(=O)Nc4cc(C(F)(F)F)ccc4F)cc3)c12 | enzyme activity, inhibitor | 20 µM | remaining activity | 0% |
| CCN(CC)c1ccc(C2=NNC(=O)CC2C)cc1[N+](=O)[O-] (stereo not shown) | enzyme activity, inhibitor | 10 µM | remaining activity | 109% |
| Cc1cc(NC(=O)c2cccc3cc(-c4cccc5[nH]nc(N)c45)ccc23)ccc1F | enzyme activity, inhibitor | 0.1 µM | activity vs control | 127% |
| O=C1NC(=O)c2cc(Nc3ccc(F)cc3)c(Nc3ccc(F)cc3)cc21 | cell-free assay, inhibitor | 0.5 µM | remaining signal | 99.2% |
| CCN(CC)CCNC(=O)c1c(C)[nH]c(/C=C2\C(=O)Nc3ccc(F)cc32)c1C | enzyme activity, inhibitor | 10 µM | inhibition | 52% |
| O=C(NCc1ncc(C(F)(F)F)cc1Cl)c1ccc2c(c1)C1(CCS(=O)(=O)CC1)[C@H](C1CC1)N2S(=O)(=O)c1ccc(F)cc1 | cell-free assay, competition with immobilised ligand | 1 µM | remaining binding | 77% |
| Cc1sc(C(=O)NC2COC2)cc1-n1cc(NC(=O)Nc2c(F)cccc2Cl)cn1 | enzyme activity, inhibitor | 10 µM | remaining activity | 101% |
| O=C(N1CCS(=O)(=O)CC1)N1C[C@H](c2ccc(OC(F)(F)F)cc2)C[C@H](c2nc(C3CC3)no2)C1 | cell-free assay, competition with immobilised ligand | 1 µM | remaining binding | 97% |
| O=C1Nc2ccc(Cl)cc2C1=Cc1cc(Cl)c(O)c(Cl)c1 | cell-free assay | 0.5 µM | remaining signal | 97% |
| CCC(=O)N[C@@H]1CC[C@H](C(=O)N(C)c2ccc(-c3nc4ccccc4o3)cc2)C1 | cell-free assay, competition with immobilised ligand | 1 µM | remaining binding | 100% |
| Cc1ccc(C(=O)NCc2ccsc2)cc1C#Cc1cn(C(C)C)c2ncnc(N)c12 | enzyme activity, inhibitor | 1 µM | activity vs control | 102% |
| NS(=O)(=O)c1cc(NC(=O)Cc2ccccc2)ccc1Oc1cccc(Cl)c1 | cell-free assay, competition with immobilised ligand | 1 µM | remaining binding | 63% |
| CNCc1ccc(-c2cc(-c3nc(-c4ccc(S(=O)(=O)C(C)C)cc4)cnc3N)on2)cc1 | enzyme activity, inhibitor | 2 µM | inhibition | 36% |
| CCS(=O)(=O)c1cc2cc(C[C@@](O)(CC(C)(C)c3ccc(F)cc3C(N)=O)C(F)(F)F)[nH]c2cn1 | cell-free assay, competition with immobilised ligand | 1 µM | remaining binding | 95% |
| COc1cccc2c(NCc3ccccc3)nc(-n3c(N)nc4ccccc43)nc12 | target engagement in cells, inhibitor, chemoproteomics | 20 mM | inhibition | 8.5% |
